From article PMC10127574 (ACS chemical biology, 2015)
pIC50, pKi: −log10 of the molar value. Like-named read-outs stand apart in the source and are kept apart here.

How the values were obtained:
IDE mutant sC812 = test: inhibition of single-cysteine IDE mutant sC812; type: biochemical, human; conditions: Figure 3B
extracellular IDE = target: T1, extracellular IDE (Homo sapiens, UniProt P14735); test: cell-based IDE activity assay; conditions: for activity by hit cutoff criteria: Table 1 screening assays
T1 sequence (P14735 1-1019): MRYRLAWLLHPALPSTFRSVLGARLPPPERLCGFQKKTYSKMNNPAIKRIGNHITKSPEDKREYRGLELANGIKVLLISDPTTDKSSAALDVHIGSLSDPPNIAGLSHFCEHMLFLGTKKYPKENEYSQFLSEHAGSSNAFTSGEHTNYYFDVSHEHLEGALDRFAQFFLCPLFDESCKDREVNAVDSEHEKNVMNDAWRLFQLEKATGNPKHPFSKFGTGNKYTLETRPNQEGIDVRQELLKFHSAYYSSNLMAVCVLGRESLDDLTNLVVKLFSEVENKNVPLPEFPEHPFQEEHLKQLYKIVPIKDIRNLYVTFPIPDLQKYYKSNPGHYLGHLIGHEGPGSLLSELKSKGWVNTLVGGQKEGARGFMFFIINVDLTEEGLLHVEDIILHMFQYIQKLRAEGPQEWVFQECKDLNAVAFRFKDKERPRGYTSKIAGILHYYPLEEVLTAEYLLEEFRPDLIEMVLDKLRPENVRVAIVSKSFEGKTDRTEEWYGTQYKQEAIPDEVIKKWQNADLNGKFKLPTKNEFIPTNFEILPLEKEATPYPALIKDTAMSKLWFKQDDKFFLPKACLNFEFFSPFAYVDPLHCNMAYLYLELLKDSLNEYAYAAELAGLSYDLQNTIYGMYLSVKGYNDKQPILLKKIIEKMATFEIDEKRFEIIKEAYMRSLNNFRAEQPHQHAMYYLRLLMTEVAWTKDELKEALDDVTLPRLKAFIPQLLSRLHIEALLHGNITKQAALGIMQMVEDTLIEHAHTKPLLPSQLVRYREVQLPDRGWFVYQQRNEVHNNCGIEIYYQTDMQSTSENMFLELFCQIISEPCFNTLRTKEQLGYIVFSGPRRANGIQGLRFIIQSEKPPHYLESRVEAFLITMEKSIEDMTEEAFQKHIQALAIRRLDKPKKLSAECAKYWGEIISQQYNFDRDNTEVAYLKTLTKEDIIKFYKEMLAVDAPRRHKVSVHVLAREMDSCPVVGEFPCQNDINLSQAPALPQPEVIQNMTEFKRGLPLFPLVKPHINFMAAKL
How it was run: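 Extracellular IDE secreted by HEK-293 cells, harvested mechanically rather than by trypsin, served as the endogenous enzyme source. Activity was read by fluorescence polarization with fluoresceinated, biotinylated Aß peptide (FAßB) in DTT-free solutions. The primary screen used a nominal compound concentration of 6 μM. Confirmed hits were retested in dose-response format to give apparent IC50.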

[1] = target: T2, intracellular pools of IDE (Homo sapiens, UniProt P14735); test: intracellular IDE activity after incubation of intact HEK cells; type: cell-based; conditions: 10 μM, 36 h
T2 sequence (P14735 1-1019): T1 sequence (P14735 1-1019)
How it was run: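 Confluent HEK monolayers were exposed 36 h to 10 μM compound or DMSO vehicle, and conditioned medium was collected. Cells were washed 3× in PBS and held 30 min in hypotonic 50 mM Tris-HCl at 4 °C. They were scraped, extruded 3× through a 30G needle and spun 10,000 × g, 10 min, 4 °C. Supernatant activity was assayed by FAßB degradation without or with 1 mM DTT.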

WT-IDE [2] = target: T3, WT-IDE (Homo sapiens, UniProt P14735); test: kinetics of irreversible inhibition; type: biochemical; conditions: WT-IDE 2 nM, FRET1 5 μM; rate constant of irreversible step
T3 sequence (P14735 1-1019): T1 sequence (P14735 1-1019)
How it was run: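 Recombinant WT-IDE (2 nM) and FRET1 substrate (5 μM) were monitored continuously at 3-s intervals, starting immediately after adding inhibitor at several concentrations. Curve fits gave observed rate constants, which were plotted against inhibitor concentration. A hyperbolic fit gave kinhib and KM. LE was taken as ΔG/heavy atoms using KM; SEI as pKM/tPSA/100 Å2.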

[3] = target: T4, cysteine-free form of IDE (CF-IDE) (Homo sapiens, UniProt P14735, C819S, form not given); test: IDE activity assay with FRET1 using cysteine-free IDE; type: biochemical; conditions: read-out: ki CF-IDE
T4 sequence (P14735 42-1019 C819S): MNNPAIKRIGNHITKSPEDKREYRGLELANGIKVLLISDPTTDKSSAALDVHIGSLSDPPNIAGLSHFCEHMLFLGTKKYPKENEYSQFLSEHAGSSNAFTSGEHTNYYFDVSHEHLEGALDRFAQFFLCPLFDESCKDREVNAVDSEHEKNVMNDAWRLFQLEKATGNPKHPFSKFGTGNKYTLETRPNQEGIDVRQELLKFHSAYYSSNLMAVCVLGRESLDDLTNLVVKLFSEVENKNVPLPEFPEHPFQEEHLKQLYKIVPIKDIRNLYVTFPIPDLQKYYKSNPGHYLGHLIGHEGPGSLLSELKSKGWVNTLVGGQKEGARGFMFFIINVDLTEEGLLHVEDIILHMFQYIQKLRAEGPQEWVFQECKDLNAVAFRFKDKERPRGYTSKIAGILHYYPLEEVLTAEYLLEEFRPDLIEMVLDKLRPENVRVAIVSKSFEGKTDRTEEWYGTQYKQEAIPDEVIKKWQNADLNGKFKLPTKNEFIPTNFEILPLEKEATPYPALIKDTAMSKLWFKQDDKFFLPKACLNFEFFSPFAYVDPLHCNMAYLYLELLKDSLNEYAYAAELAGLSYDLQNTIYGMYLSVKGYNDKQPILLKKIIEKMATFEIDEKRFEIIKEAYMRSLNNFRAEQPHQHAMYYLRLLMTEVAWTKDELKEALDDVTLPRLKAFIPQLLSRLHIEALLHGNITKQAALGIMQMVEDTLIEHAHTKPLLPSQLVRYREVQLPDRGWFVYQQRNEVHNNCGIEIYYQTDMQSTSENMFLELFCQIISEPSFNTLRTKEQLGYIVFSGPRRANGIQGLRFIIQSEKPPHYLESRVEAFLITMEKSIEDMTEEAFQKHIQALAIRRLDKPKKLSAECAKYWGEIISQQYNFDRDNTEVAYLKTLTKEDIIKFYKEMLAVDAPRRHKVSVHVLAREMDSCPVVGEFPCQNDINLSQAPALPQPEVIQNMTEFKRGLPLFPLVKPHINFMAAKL

WT-IDE [4] = target: T3, WT-IDE; test: IDE activity in the presence of reducing agents / reversal by DTT; type: biochemical
WT-IDE [5] = target: T3, WT-IDE; test: test for irreversible inhibition by 100-fold dilution; type: biochemical; conditions: 100 nM IDE with high inhibitor concentration 30 min, then 100-fold dilution
How it was run: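 Recombinant WT-IDE activity was measured with FRET1 substrate in DTT-free solutions under three conditions. (1) 1 nM enzyme with "high" inhibitor concentrations. (2) 1 nM enzyme with 100-fold lower concentrations. (3) 100 nM enzyme preincubated 30 min with "high" concentrations, then diluted 100-fold to 1 nM enzyme and "low" inhibitor before assay. Reversible and irreversible reference inhibitors were run alongside.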

[6] = target: T5, recombinant wild-type IDE (WT-IDE) (Homo sapiens, UniProt P14735); test: cell-free IDE activity assay with fluorogenic peptide substrate FRET1; type: biochemical
T5 sequence (P14735 1-1019): T1 sequence (P14735 1-1019)

IDE mutant sC819 = test: inhibition of single-cysteine IDE mutant sC819; type: biochemical, human; conditions: Figure 3B
[7] = read-out: IC50^app cell-based, Table 1, HEK-293 cells, extracellular IDE
[8] = read-out: IC50^app cell-free, Table 1, WT-IDE, FRET1

O=c1c2ccccc2sn1-c1cc(S(=O)(=O)N2CCOCC2)ccc1N1CCOCC1 [Compound 1]
inhibition of single-cysteine mutant sC812 (IDE mutant sC812): no significant effect
pIC50 (extracellular IDE; [7]): 5.85
pIC50 (extracellular IDE; read-out: IC50^app cell-based, Table 2): 5.85
effect on intracellular pools of IDE after prolonged incubation of intact cells [1]: unaffected
kinhib (WT-IDE [2]): 2.05 min⁻¹
pKi [3]: 5.09
reversibility of WT-IDE inhibition by treatment with dithiothreitol (WT-IDE [4]; DTT treatment, Figure 2E): reversible
activity in the presence of excess DTT, ß-mercaptoethanol or reduced glutathione (WT-IDE [4]; excess reducing agent, Supplementary Figure S1A): no activity was detected
reversibility of inhibition in dilution experiments (WT-IDE [5]): irreversible
pIC50 ([6]; read-out: IC50^app against WT-IDE, cell-free): 6.63
pIC50 [6, 8]: 6.64
inhibition of single-cysteine mutant sC819 (IDE mutant sC819): strongly inhibited

O=C(O)c1ccccc1NS(=O)(=O)c1cccc(-n2sc3ccccc3c2=O)c1 [Compound 2]
pIC50 (extracellular IDE; [7]): 5.68
pIC50 [6, 8]: 6.27

Cc1ccc(-n2sc3ccccc3c2=O)cc1S(=O)(=O)N1CCCCC1 [Compound 3]
pIC50 (extracellular IDE; [7]): 5.40
pIC50 [6, 8]: 5.99

O=c1c2ccccc2sn1-c1cc(S(=O)(=O)N2CCOCC2)ccc1N1CCCC1 [Compound 4]
pIC50 (extracellular IDE; [7]): 5.25
pIC50 [6, 8]: 5.95

CN(C)S(=O)(=O)c1cccc(-n2sc3ccccc3c2=O)c1 [Compound 5]
activity by hit cutoff criteria (extracellular IDE): inactive
pIC50 (extracellular IDE; [7]): < 5.00

O=c1c2ccccc2sn1-c1ccc(S(=O)(=O)N2CCCC2)cc1 [Compound 6]
activity by hit cutoff criteria (extracellular IDE): inactive
pIC50 (extracellular IDE; [7]): < 5.00
pIC50 [6, 8]: < 5.00

O=c1c2cc(F)ccc2sn1-c1ccccc1 [Compound 7]
activity by hit cutoff criteria (extracellular IDE): active
pIC50 (extracellular IDE; [7]): 5.41
pIC50 [6, 8]: 5.74

O=c1c2cc(C(F)(F)F)ccc2sn1-c1cc(S(=O)(=O)N2CCOCC2)ccc1N1CCOCC1 [Compound 9, 2-(2-morpholin-4-yl-5-morpholin-4-ylsulfonylphenyl)-5-(trifluoromethyl)-1,2-benzothiazol-3-one]
pIC50 (extracellular IDE): 6.92
kinhib (WT-IDE [2]): 15.3 min⁻¹
pKi [3]: 5.10
pIC50 [6]: 7.15

CCN1C(=O)C=CC1=O [NEM, N-ethylmaleimide, reference compound]
inhibition of single-cysteine mutant sC812 (IDE mutant sC812): completely inhibited
reversibility of inhibition in dilution experiments (WT-IDE [5]): irreversible
inhibition of single-cysteine mutant sC819 (IDE mutant sC819): completely inhibited
